Measured values reported in ChEMBL document CHEMBL4052664, “Novel pyridyl nitrofuranyl isoxazolines show antibacterial activity against multiple drug resistant Staphylococcus species” (Bioorg Med Chem, 2017).
In brackets after ≈: the same amount, converted by molar mass. Activity calls are given as the source filed them. The calls are words filed in the database; no cut-off is given here.

Columns and labels:
Staphylococcus aureus [1] = test: Antibacterial activity against methicillin-sensitive Staphylococcus aureus ATCC 9144 after 20 hrs by broth micro dilution method; type: functional; details: ATCC 9144, 20 h
Method in brief: (§1)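 Broth microdilution per CLSI guidelines in Mueller Hinton Broth. Growth was read as optical density at 600 nm after 20 hours. The MIC was taken as the lowest drug concentration at which OD600 stayed below 0.10. Run in triplicate.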

Staphylococcus aureus [2] = test: Antibacterial activity against methicillin-resistant Staphylococcus aureus EMRSA-15 after 20 hrs by broth microdilution method; type: functional; details: EMRSA-15, 20 h
Method in brief: (§2)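 Broth microdilution per CLSI guidelines in Mueller Hinton Broth. Growth read as optical density at 600 nm after 20 h. MIC taken as the lowest concentration giving OD600 below 0.10. Run in triplicate.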

Staphylococcus aureus [3] = test: Antibacterial activity against methicillin-resistant Staphylococcus aureus EMRSA-16 after 20 hrs by broth microdilution method; type: functional; details: EMRSA-16, 20 h; method in brief: as §2
HeLa = test: Cytotoxicity against human HeLa cells assessed as reduction in cell viability after 96 hrs by MTT assay; type: cell-based
Method in brief: (§3)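 HeLa cells were kept in DMEM with 10% FBS, 2 mM L-glutamine, non-essential amino acids and penicillin-streptomycin at 37 °C, 5% CO2. 10,000 cells per well were plated and left 24 h. Compound was then added in triplicate for 96 h continuous exposure. MTT read-out was absorbance at 570 nm. IC50 came from dose-response analysis.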

WI-38 = test: Cytotoxicity against human WI38 cells assessed as reduction in cell viability after 96 hrs by MTT assay; type: cell-based; details: WI-38, 96 h
Method in brief: as §3, with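 “WI-38 lung fibroblasts” for “HeLa cells”, “15%” for “10%”, “fitting.” for “analysis.”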

Klebsiella pneumoniae [4] = test: Antibacterial activity against Klebsiella pneumoniae NCTC 13368 after 20 hrs by broth micro dilution method; type: functional; details: NCTC 13368, 20 h; method in brief: as §1
Klebsiella pneumoniae [5] = test: Antibacterial activity against Klebsiella pneumoniae M6 after 20 hrs by broth micro dilution method; type: functional; details: M6, 20 h; method in brief: as §1
Acinetobacter baumannii [6] = test: Antibacterial activity against Acinetobacter baumannii ATCC BAA-1710 after 20 hrs by broth micro dilution method; type: functional; details: ATCC BAA-1710, 20 h; method in brief: as §1
Acinetobacter baumannii [7] = test: Antibacterial activity against Acinetobacter baumannii ATCC 17978 after 20 hrs by broth micro dilution method; type: functional; details: ATCC 17978, 20 h; method in brief: as §1
Pseudomonas aeruginosa [8] = test: Antibacterial activity against Pseudomonas aeruginosa PAO1 after 20 hrs by broth micro dilution method; type: functional; details: PAO1, 20 h; method in brief: as §1
Pseudomonas aeruginosa [9] = test: Antibacterial activity against Pseudomonas aeruginosa NCTC 13437 after 20 hrs by broth micro dilution method; type: functional; details: NCTC 13437, 20 h; method in brief: as §1
[10] = test system: Staphylococcus epidermidis; test: Antibacterial activity against Staphylococcus epidermidis ATCC 35984 after 20 hrs by broth microdilution method; type: functional; details: RP62A; method in brief: as §1
Staphylococcus aureus [11] = test: Antibacterial activity against Staphylococcus aureus A1988 after 20 hrs by broth microdilution method; type: functional; details: A1988, 20 h; method in brief: as §1
Staphylococcus aureus [12] = test: Antibacterial activity against Staphylococcus aureus BGW541 after 20 hrs by broth microdilution method; type: functional; details: BGW541, 20 h; method in brief: as §1
Staphylococcus aureus [13] = test: Antibacterial activity against methicillin-resistant Staphylococcus aureus NCTC 12493 after 20 hrs by broth microdilution method; type: functional; details: NCTC 12493, 20 h; method in brief: as §2
Staphylococcus aureus [14] = test: Antibacterial activity against Staphylococcus aureus isolate 13142 after 20 hrs by broth microdilution method; type: functional; details: isolate 13142, 20 h; method in brief: as §1
Staphylococcus aureus [15] = test: Antibacterial activity against Staphylococcus aureus NCTC 6571 after 20 hrs by broth microdilution method; type: functional; details: NCTC 6571, 20 h; method in brief: as §1
Staphylococcus aureus [16] = test: Antibacterial activity against Staphylococcus aureus NCTC 8325 after 20 hrs by broth microdilution method; type: functional; details: NCTC 8325, 20 h; method in brief: as §1
Staphylococcus aureus [17] = test: Bactericidal activity against methicillin-sensitive Staphylococcus aureus ATCC 9144 after 24 hrs; type: functional; details: ATCC 9144, 24 h
Method in brief: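 From the MIC plate, 10ul was taken from every well at and above the MIC and spotted onto tryptic soy agar. Plates were incubated 24 h at 37 °C. The MBC was the concentration at which no colonies grew.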

Staphylococcus aureus [18] = test: Ratio of MBC to MIC against methicillin-sensitive Staphylococcus aureus ATCC 9144; type: functional
Method in brief: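 MBC/MIC ratio from the broth microdilution MIC (Mueller Hinton Broth, OD600 <0.10 after 20 h, triplicate) and the MBC (MIC-plate wells at and above the MIC spotted on tryptic soy agar, 37 °C 24 h, no colonies). A ratio of 1 or 2 was taken as bactericidal; 4 or 16 as bacteriostatic.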

Staphylococcus aureus [19] = test: Bacteriostatic activity against methicillin-resistant Staphylococcus aureus EMRSA-15 at 4 times MIC after 5 to 24 hrs by time kill assay; type: functional
Method in brief: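 Mueller Hinton Broth flasks (50 mL) inoculated at ~10^6 cfu/mL. Agent added at 4x MIC and shaken at 200 rpm, 37 °C. Samples taken hourly for 8 h and at 24 h. Viable counts by modified Miles-Misra dilution. Values are the average of at least three replicate experiments, SEM shown.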

Row | Structure (SMILES) | MIC (Staphylococcus aureus [1]) | MIC (Staphylococcus aureus [2]) | MIC (Staphylococcus aureus [3]) | IC50 (HeLa) | IC50 (WI-38) | MIC (Klebsiella pneumoniae [4]) | MIC (Klebsiella pneumoniae [5]) | MIC (Acinetobacter baumannii [6]) | MIC (Acinetobacter baumannii [7]) | MIC (Pseudomonas aeruginosa [8]) | MIC (Pseudomonas aeruginosa [9]) | MIC [10] | MIC (Staphylococcus aureus [11]) | MIC (Staphylococcus aureus [12]) | MIC (Staphylococcus aureus [13]) | MIC (Staphylococcus aureus [14]) | MIC (Staphylococcus aureus [15]) | MIC (Staphylococcus aureus [16]) | also measured
1 | O=[N+]([O-])c1ccc(C2=NOC(c3ccc(N4CCN(Cc5ccncc5)CC4)cc3)C2)o1 (stereo unspecified) | 16 µg/mL (≈ 36.9 µM) | > 128 µg/mL | 128 µg/mL (≈ 295 µM) | > 50 µM | > 50 µM | > 128 µg/mL | > 128 µg/mL | > 128 µg/mL | > 128 µg/mL | > 128 µg/mL | > 128 µg/mL | – | – | – | – | – | – | – | –
2 | COc1cccc2c1C(=O)c1c(O)c3c(c(O)c1C2=O)C[C@@](O)(C(=O)CO)C[C@@H]3O[C@H]1C[C@H](N)[C@H](O)[C@H](C)O1 [DOXORUBICIN] | – | – | – | 0.071 µM | 0.071 µM | – | – | – | – | – | – | – | – | – | – | – | – | – | –
3 | O=[N+]([O-])c1ccc(C2=NOC(c3ccc(N4CCN(Cc5cccnc5)CC4)cc3)C2)o1 (stereo unspecified) | 16 µg/mL (≈ 36.9 µM) | 16 µg/mL (≈ 36.9 µM) | 32 µg/mL (≈ 73.8 µM) | > 50 µM | > 50 µM | > 128 µg/mL | > 128 µg/mL | > 128 µg/mL | > 128 µg/mL | > 128 µg/mL | > 128 µg/mL | 4 to 8 µg/mL (≈ 9.23 to 18.5 µM) | 8 µg/mL (≈ 18.5 µM) | 8 µg/mL (≈ 18.5 µM) | 4 to 8 µg/mL (≈ 9.23 to 18.5 µM) | 8 to 16 µg/mL (≈ 18.5 to 36.9 µM) | 16 µg/mL (≈ 36.9 µM) | 16 µg/mL (≈ 36.9 µM) | MBC (Staphylococcus aureus [17]): ≥ 128 µg/mL; Ratio (Staphylococcus aureus [18]): 8; Activity (Staphylococcus aureus [19]): Active
4 | O=[N+]([O-])c1ccc(C2=NOC(c3ccc(N4CCN(Cc5ccc(F)nc5)CC4)cc3)C2)o1 (stereo unspecified) | 32 µg/mL (≈ 70.9 µM) | 128 µg/mL (≈ 284 µM) | 16 µg/mL (≈ 35.4 µM) | > 50 µM | > 50 µM | > 128 µg/mL | > 128 µg/mL | > 128 µg/mL | > 128 µg/mL | > 128 µg/mL | > 128 µg/mL | – | – | – | – | – | – | – | –
5 | COc1ccc(CN2CCN(c3ccc(C4CC(c5ccc([N+](=O)[O-])o5)=NO4)cc3)CC2)cn1 (stereo unspecified) | 32 µg/mL (≈ 69 µM) | 128 µg/mL (≈ 276 µM) | 32 µg/mL (≈ 69 µM) | > 50 µM | > 50 µM | > 128 µg/mL | > 128 µg/mL | > 128 µg/mL | > 128 µg/mL | > 128 µg/mL | > 128 µg/mL | – | – | – | – | – | – | – | –
6 | CC1(C)S[C@@H]2[C@H](NC(=O)[C@H](N)c3ccc(O)cc3)C(=O)N2[C@H]1C(=O)O [AMOXICILLIN] | 0.1 to 2 µg/mL (≈ 0.274 to 5.47 µM) | 128 µg/mL (≈ 350 µM) | > 128 µg/mL | – | – | – | – | – | – | – | – | 128 µg/mL (≈ 350 µM) | > 128 µg/mL | 0.25 to 0.5 µg/mL (≈ 0.684 to 1.37 µM) | > 128 µg/mL | 0.25 µg/mL (≈ 0.684 µM) | 0.25 µg/mL (≈ 0.684 µM) | 0.25 to 0.5 µg/mL (≈ 0.684 to 1.37 µM) | –
7 | CC(C)(C)OC(=O)N1CCN(c2ccc(C3CC(c4ccc([N+](=O)[O-])o4)=NO3)cc2)CC1 (stereo unspecified) | 32 µg/mL (≈ 72.3 µM) | > 128 µg/mL | > 128 µg/mL | > 50 µM | > 50 µM | > 128 µg/mL | > 128 µg/mL | > 128 µg/mL | > 128 µg/mL | > 128 µg/mL | > 128 µg/mL | – | – | – | – | – | – | – | –
8 | O=[N+]([O-])c1ccc(C2=NOC(c3ccc(-c4ccccn4)cc3)C2)o1 (stereo unspecified) | > 128 µg/mL | > 128 µg/mL | > 128 µg/mL | > 50 µM | > 50 µM | – | – | – | – | – | – | – | – | – | – | – | – | – | –
9 | O=[N+]([O-])c1ccc(C2=NOC(c3ccc(-c4cccnc4)cc3)C2)o1 (stereo unspecified) | 32 µg/mL (≈ 95.4 µM) | 64 µg/mL (≈ 191 µM) | 16 µg/mL (≈ 47.7 µM) | > 50 µM | > 50 µM | – | – | – | – | – | – | – | – | – | – | – | – | – | –
10 | O=[N+]([O-])c1ccc(C2=NOC(c3ccc(-c4ccncc4)cc3)C2)o1 (stereo unspecified) | 64 µg/mL (≈ 191 µM) | 128 µg/mL (≈ 382 µM) | 64 µg/mL (≈ 191 µM) | > 50 µM | > 50 µM | – | – | – | – | – | – | – | – | – | – | – | – | – | –
11 | O=C(O)c1cn(C2CC2)c2cc(N3CCNCC3)c(F)cc2c1=O [CIPROFLOXACIN] | – | 32 µg/mL (≈ 96.6 µM) | 32 µg/mL (≈ 96.6 µM) | – | – | – | – | – | – | – | – | 0.125 to 0.5 µg/mL (≈ 0.377 to 1.51 µM) | 0.25 µg/mL (≈ 0.754 µM) | 0.5 µg/mL (≈ 1.51 µM) | 0.5 µg/mL (≈ 1.51 µM) | 0.25 µg/mL (≈ 0.754 µM) | 0.25 to 0.5 µg/mL (≈ 0.754 to 1.51 µM) | 0.125 to 0.25 µg/mL (≈ 0.377 to 0.754 µM) | –
12 | O=C1CN(/N=C/c2ccc([N+](=O)[O-])o2)C(=O)N1 [NITROFURANTOIN] | 16 µg/mL (≈ 67.2 µM) | 16 µg/mL (≈ 67.2 µM) | 16 µg/mL (≈ 67.2 µM) | – | – | – | – | – | – | – | – | 16 µg/mL (≈ 67.2 µM) | 16 µg/mL (≈ 67.2 µM) | 16 µg/mL (≈ 67.2 µM) | 16 µg/mL (≈ 67.2 µM) | 16 µg/mL (≈ 67.2 µM) | 16 µg/mL (≈ 67.2 µM) | 16 µg/mL (≈ 67.2 µM) | –
13 | O=[N+]([O-])c1ccc(C2=NOC(c3ccc(N4CCN(Cc5ccccn5)CC4)cc3)C2)o1 (stereo unspecified) | 16 µg/mL (≈ 36.9 µM) | 32 µg/mL (≈ 73.8 µM) | 32 µg/mL (≈ 73.8 µM) | > 50 µM | > 50 µM | > 128 µg/mL | > 128 µg/mL | > 128 µg/mL | > 128 µg/mL | > 128 µg/mL | > 128 µg/mL | 8 to 16 µg/mL (≈ 18.5 to 36.9 µM) | 16 µg/mL (≈ 36.9 µM) | 8 to 16 µg/mL (≈ 18.5 to 36.9 µM) | 8 µg/mL (≈ 18.5 µM) | 8 to 16 µg/mL (≈ 18.5 to 36.9 µM) | 16 to 32 µg/mL (≈ 36.9 to 73.8 µM) | 16 µg/mL (≈ 36.9 µM) | MBC (Staphylococcus aureus [17]): ≥ 128 µg/mL; Ratio (Staphylococcus aureus [18]): 8
